Here are results for nine compounds from ChEMBL document CHEMBL1142590, “Triterpenoid saponins from the roots of Pulsatilla koreana” (2005).

In brackets after ≈: the same amount, converted by molar mass.

The test system of this assay is A549. The assay can be described thus: Cytotoxicity against human A549 cells after 48 hrs by SRB assay. The class given is functional. As to conditions: A549, 48 h, read-out: ED50 (the source's name). In a few lines:
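A-549 human lung carcinoma cells grown adherent in RPMI-1640 with 5% heat-inactivated FBS, 37 °C, 5% CO2, humidified. Cells seeded in 96-well plates, preincubated 24 h, then exposed to compounds for 48 h. Fixed with cold 10% TCA, stained with 0.4% SRB in 1% acetic acid, OD read at 540 nm. ED50 = 50% growth inhibition; doxorubicin positive control.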
On the technique in general: The SRB assay estimates cell density from bound dye.
In the case of `C[C@@H]1O[C@@H](O[C@H]2[C@H](O[C@H]3CC[C@]4(C)[C@H]5CC=C6[C@H]7CC(C)(C)CC[C@]7(C(=O)O)CC[C@@]6(C)[C@]5(C)CC[C@H]4C3(C)C)OC[C@H](O[C@@H]3O[C@H](CO)[C@@H](O)[C@H](O)[C@H]3O)[C@@H]2O)[C@H](O)[C@H](O)[C@H]1O`, the EC50 is 2.6 µg/mL (≈ 2.9 µM).

In the case of `C[C@@H]1O[C@@H](O[C@H]2[C@H](O[C@H]3CC[C@@]4(C)[C@@H](CC[C@]5(C)[C@@H]4CC=C4[C@H]6CC(C)(C)CC[C@]6(C(=O)O)CC[C@]45C)[C@]3(C)CO)OC[C@H](O)[C@@H]2O)[C@H](O)[C@H](O)[C@H]1O`, the EC50 was found to be 9.6 µg/mL (≈ 12.8 µM).

In the case of `C=C(C)[C@@H]1CC[C@]2(C(=O)O)CC[C@]3(C)[C@H](CC[C@@H]4[C@@]5(C)CC[C@H](O[C@@H]6OC[C@H](O)[C@H](O)[C@H]6O[C@@H]6O[C@@H](C)[C@H](O)[C@@H](O[C@@H]7O[C@H](CO)[C@@H](O)[C@H](O)[C@H]7O)[C@H]6O)C(C)(C)[C@@H]5CC[C@]43C)[C@@H]12`, the EC50 was above 10 µg/mL.

On to `C=C(C)[C@@H]1CC[C@]2(C(=O)O)CC[C@]3(C)[C@H](CC[C@@H]4[C@@]5(C)CC[C@H](O[C@@H]6OC[C@H](O[C@@H]7O[C@H](CO)[C@@H](O)[C@H](O)[C@H]7O)[C@H](O)[C@H]6O)[C@@](C)(CO)[C@@H]5CC[C@]43C)[C@@H]12`, for which the EC50 was above 10 µg/mL.

In the case of `C[C@@H]1O[C@@H](O[C@H]2[C@H](O[C@H]3CC[C@@]4(C)[C@@H](CC[C@]5(C)[C@@H]4CC=C4[C@H]6CC(C)(C)CC[C@]6(C(=O)O)CC[C@]45C)[C@]3(C)CO)OC[C@H](O)[C@@H]2O)[C@H](O)[C@H](O[C@@H]2O[C@H](CO)[C@@H](O[C@@H]3O[C@H](CO)[C@@H](O)[C@H](O)[C@H]3O)[C@H](O)[C@H]2O)[C@H]1O`, the EC50 is above 10 µg/mL.

For `C=C(C)[C@@H]1CC[C@]2(C(=O)O)CC[C@]3(C)[C@H](CC[C@@H]4[C@@]5(C)CC[C@H](O[C@@H]6OC[C@H](O)[C@H](O)[C@H]6O[C@@H]6O[C@@H](C)[C@H](O)[C@@H](O[C@@H]7O[C@H](CO)[C@@H](O)[C@H](O)[C@H]7O)[C@H]6O)[C@@](C)(CO)[C@@H]5CC[C@]43C)[C@@H]12`, the EC50 is above 10 µg/mL.

In the case of `COc1cccc2c1C(=O)c1c(O)c3c(c(O)c1C2=O)C[C@@](O)(C(=O)CO)C[C@@H]3O[C@H]1C[C@H](N)[C@H](O)[C@H](C)O1` [DOXORUBICIN], the EC50 was 0.02 µg/mL (≈ 0.0368 µM).

Take `C=C(C)[C@@H]1CC[C@]2(C(=O)O)CC[C@]3(C)[C@H](CC[C@@H]4[C@@]5(C)CC[C@H](O[C@@H]6OC[C@H](O[C@@H]7O[C@H](CO)[C@@H](O)[C@H](O)[C@H]7O)[C@H](O)[C@H]6O[C@@H]6O[C@@H](C)[C@H](O)[C@@H](O)[C@H]6O)C(C)(C)[C@@H]5CC[C@]43C)[C@@H]12`: the EC50 is above 10 µg/mL.

As to `C=C(C)[C@@H]1CC[C@]2(C(=O)O)CC[C@]3(C)[C@H](CC[C@@H]4[C@@]5(C)CC[C@H](O[C@@H]6OC[C@H](O[C@@H]7O[C@H](CO)[C@@H](O)[C@H](O)[C@H]7O)[C@H](O)[C@H]6O[C@@H]6O[C@@H](C)[C@H](O)[C@@H](O)[C@H]6O)[C@@](C)(CO)[C@@H]5CC[C@]43C)[C@@H]12`, the EC50 was above 10 µg/mL.
